Experiment [1] addresses T1, Thioredoxin reductase 3 (Homo sapiens, UniProt Q86VQ6).
T1 sequence (Q86VQ6 whole entry): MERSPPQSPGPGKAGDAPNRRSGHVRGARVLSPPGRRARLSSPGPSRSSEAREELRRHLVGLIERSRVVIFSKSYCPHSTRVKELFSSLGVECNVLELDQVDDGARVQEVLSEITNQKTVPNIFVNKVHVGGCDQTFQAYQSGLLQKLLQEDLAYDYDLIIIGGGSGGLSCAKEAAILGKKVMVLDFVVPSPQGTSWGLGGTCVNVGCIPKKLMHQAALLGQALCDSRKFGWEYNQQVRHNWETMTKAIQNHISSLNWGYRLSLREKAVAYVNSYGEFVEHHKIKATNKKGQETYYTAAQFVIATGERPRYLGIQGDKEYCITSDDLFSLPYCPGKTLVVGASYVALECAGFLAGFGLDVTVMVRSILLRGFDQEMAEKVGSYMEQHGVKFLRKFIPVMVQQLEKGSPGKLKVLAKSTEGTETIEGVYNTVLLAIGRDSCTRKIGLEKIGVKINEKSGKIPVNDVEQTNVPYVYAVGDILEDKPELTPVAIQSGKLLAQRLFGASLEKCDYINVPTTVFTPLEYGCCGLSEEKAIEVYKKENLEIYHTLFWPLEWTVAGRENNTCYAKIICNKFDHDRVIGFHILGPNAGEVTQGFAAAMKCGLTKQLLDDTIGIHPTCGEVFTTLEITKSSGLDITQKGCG
The experiment in a line: Inhibition of thioredoxin reductase. The gist of the method: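 TrxR-only activity in HE buffer (100 mM HEPES pH 7.2, 5 mM EDTA) with 1.0 μM TrxR, 10 mM DTNB, 1 mM NADPH and inhibitor (final). Compound and enzyme added first, reaction started with NADPH/DTNB at 37 °C. OD 412 nm read every 10 s for initial linear rates. IC50 is 50% inhibition of thionitrobenzoate formation.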

The target of experiment [2] is T1, Thioredoxin reductase 3. The experiment in a line: Inhibition of thioredoxin reductase in the presence of thioredoxinand insulin. An outline of the steps: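 Insulin reduction coupled to Trx/TrxR, final concentrations: 100 mM HEPES pH 7.2, 5 mM EDTA, 1 mM NADPH, 1.0 μM TrxR, 0.8 μM Trx, 2.5 mg/mL bovine insulin plus inhibitor. 30 min at 37 °C, stopped with 6 M guanidine HCl/50 mM Tris pH 8.0/10 mM DTNB, absorbance at 412 nm. IC50 for 50% inhibition of thionitrobenzoate formation.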

In general, IC50 refers to the point on the concentration scale where inhibition reaches its midpoint.

On to `OCC1O[C@@H]2O[C@@H]3C(C[Te]c4ccccc4)O[C@H](O[C@@H]4C(CO)O[C@H](O[C@@H]5C(CO)O[C@H](O[C@@H]6C(CO)O[C@@H](O[C@@H]7C(CO)O[C@H](O[C@@H]8C(CO)O[C@H](O[C@H]1C(O)C2O)C(O)C8O)C(O)C7O)C(O)C6O)C(O)C5O)C(O)C4O)C(O)C3O` (some centres not stated), for which the half-maximal inhibitory concentration (IC50) at Thioredoxin reductase 3 [1] is 17.8 µM; at Thioredoxin reductase 3 [2] it was 18 µM.

The record behind these values is BindingDB's records for doi:10.1021/jm030916r (Uppsala University, 2004).
